The subject of data set [1] is Mus musculus. As to the kind of experiment: Antiinflammatory activity in mouse plasma assessed as inhibition of LPS-induced TNFalpha production at 10 mg/kg, po administered 1 hr before LPS challenge measured after 1 hr. It is filed as functional. Put shortly:
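Mice received compound orally in Cremophor RH 1 h before LPS challenge. Plasma TNF-α was measured 1 h after challenge. n = 8 per group; doses were 3 and 10 mg/kg.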

Data set [2] deals with Mus musculus. Nature of the data set: Antiarthritic activity in B10.R3 mouse collagen-induced arthritis model assessed as AUC of disease progression inhibition at 30 mg/kg, po qd for 5 weeks. It is filed as functional. The note with it: B10.R3, 840 h. Put shortly: (§1)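 B10.RIII mice immunized with porcine type II collagen plus complete Freund's adjuvant were enrolled at the first signs of arthritis. They were dosed orally once daily for 5 weeks; vehicle was 30% Cremophor RH. All four paws were scored 1–4 (maximum 16 per animal). Disease-score AUCs from 10 mice per group were compared with vehicle by Mann–Whitney test.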

Data set [3] has as its system Mus musculus. As to the kind of experiment: Toxicity in B10.R3 mouse collagen-induced arthritis model assessed as change in body weight at 3 mg/kg, po qd for 5 weeks relative to control. It counts as organism-based. On the set-up: dose 3 mg/kg, route oral. The note with it: in vivo, 840 h.
Data set [4] deals with Mus musculus. Nature of the data set: Toxicity in B10.R3 mouse collagen-induced arthritis model assessed as change in body weight at 30 mg/kg, po qd for 5 weeks relative to control. The note with it: in vivo, 840 h. It counts as organism-based. On the set-up: dose 30 mg/kg, route oral.
In data set [5] the test system is Mus musculus. Nature of the data set: Toxicity in B10.R3 mouse collagen-induced arthritis model assessed as change in body fat level at 3 mg/kg, po qd for 5 weeks relative to control. It is filed as organism-based. On the set-up: dose 3 mg/kg, route oral. The note with it: in vivo, 840 h. Put shortly:
(§2)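 Arthritic B10.RIII CIA mice were dosed orally once daily for 5 weeks. At day 35 they were anesthetized with ketamine (50 mg/kg) and xylazine (15 mg/kg). Body fat was assessed by whole-body density scan. Serum triglycerides were measured by enzymatic kit (Wako L-Type TG-H) and free fatty acids by NEFA-C. Results are expressed as % change versus vehicle and compared by t-test.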

Data set [6] deals with Mus musculus. As to the kind of experiment: Toxicity in B10.R3 mouse collagen-induced arthritis model assessed as change in body fat level at 30 mg/kg, po qd for 5 weeks relative to control. It is filed as organism-based. On the set-up: dose 30 mg/kg, route oral. The note with it: in vivo, 840 h. Put shortly: as §2
In data set [7] the test system is Mus musculus. As to the kind of experiment: Toxicity in B10.R3 mouse collagen-induced arthritis model assessed as change in serum triglyceride level at 3 mg/kg, po qd for 5 weeks relative to control. The settings on record: in vivo, 840 h. It counts as organism-based. Also noted: dose 3 mg/kg, route oral. Summed up:
as §2

Data set [8] deals with Mus musculus. As to the kind of experiment: Toxicity in B10.R3 mouse collagen-induced arthritis model assessed as change in serum triglyceride level at 30 mg/kg, po qd for 5 weeks relative to control. It is filed as organism-based. On the set-up: dose 30 mg/kg, route oral. The note with it: in vivo, 840 h. Summed up:
as §2

For data set [9], the system named is Mus musculus. As to the kind of experiment: Toxicity in B10.R3 mouse collagen-induced arthritis model assessed as change in serum free fatty acids level at 3 mg/kg, po qd for 5 weeks relative to control. It is filed as organism-based. The settings on record: in vivo, 840 h. Also noted: dose 3 mg/kg, route oral. Put shortly:
as §2

The subject of data set [10] is Mus musculus. Nature of the data set: Toxicity in B10.R3 mouse collagen-induced arthritis model assessed as change in serum free fatty acids level at 30 mg/kg, po qd for 5 weeks relative to control. It counts as organism-based. On the set-up: dose 30 mg/kg, route oral. The settings on record: in vivo, 840 h. Put shortly: as §2
Data set [11] concerns Mus musculus. As to the kind of experiment: Toxicity in B10.R3 mouse collagen-induced arthritis model assessed as change in serum insulin level at 3 mg/kg, po qd for 5 weeks by ELISA relative to control. It is filed as organism-based. On the set-up: dose 3 mg/kg, route oral. The settings on record: in vivo, 840 h. Background: In an ELISA, binding on a coated surface is turned into a signal by an enzyme label.

For data set [12], the system named is Mus musculus. Nature of the data set: Toxicity in B10.R3 mouse collagen-induced arthritis model assessed as change in serum insulin level at 30 mg/kg, po qd for 5 weeks by ELISA relative to control. The settings on record: in vivo, 840 h. Also noted: dose 30 mg/kg, route oral. It counts as organism-based.
Data set [13] relates to Mus musculus. As to the kind of experiment: Antiarthritic activity in B10.R3 mouse collagen-induced arthritis model assessed as AUC of disease progression inhibition at 10 mg/kg, po qd for 5 weeks. It counts as functional. The note with it: B10.R3, 840 h. Put shortly:
as §1

Data set [14] is filed under the species Mus musculus. As to the kind of experiment: animal or person. The settings on record: B10.R3, po, 840 h, read-out: INH.

Each structure is given as a SMILES string.

For 1 molecule, inhibition in vivo and Activity results are on record in ChEMBL document CHEMBL1909618, “Non-steroidal dissociated glucocorticoid agonists: indoles as A-ring mimetics and function-regulating pharmacophores” (Bioorg Med Chem Lett, 2011).

For `C[C@]12C=CC(=O)C=C1CC[C@@H]1[C@@H]2[C@@H](O)C[C@@]2(C)[C@H]1CC[C@]2(O)C(=O)CO` [PREDNISOLONE], the inhibition in vivo at 10 mg/kg in the data set with Mus musculus [1] was 84%; with Mus musculus [13], 62%. In addition, the inhibition in vivo at 30 mg/kg in the data set on Mus musculus [2] was found to be 80%. Besides, the Activity in the data set on Mus musculus [3] is 1.1%; in the data set on Mus musculus [4] it was 9%; in the data set on Mus musculus [5], 36%; with Mus musculus [6], 70%; in the data set with Mus musculus [7] it was -11%; in the data set on Mus musculus [8] it was 55%. The Activity in the data set on Mus musculus [9] is 8%; with Mus musculus [10] it was 25%; with Mus musculus [11], 37%; in the data set on Mus musculus [12], 190%. Further, the inhibition in vivo at 3 mg/kg in the data set filed under Mus musculus [14] amounted to 42%.
